Reference: ChEMBL document CHEMBL4627265, “Optimization of 8-oxoadenines with toll-like-receptor 7 and 8 activity” (Bioorg Med Chem Lett, 2020)
Calls of active or inactive are those of the source. The rule behind the calls is not given here.

Assays:
Assay type in all cases: cell-based
Toll-like receptor 7 = molecular target: T1, Toll-like receptor 7 (Homo sapiens, UniProt Q9NYK1); test: Agonist activity at human TLR7 expressed in HEK293 cells assessed as induction of NFKappaB activity after 24 hrs by SEAP reporter gene assay
T1 sequence (Q9NYK1 whole entry): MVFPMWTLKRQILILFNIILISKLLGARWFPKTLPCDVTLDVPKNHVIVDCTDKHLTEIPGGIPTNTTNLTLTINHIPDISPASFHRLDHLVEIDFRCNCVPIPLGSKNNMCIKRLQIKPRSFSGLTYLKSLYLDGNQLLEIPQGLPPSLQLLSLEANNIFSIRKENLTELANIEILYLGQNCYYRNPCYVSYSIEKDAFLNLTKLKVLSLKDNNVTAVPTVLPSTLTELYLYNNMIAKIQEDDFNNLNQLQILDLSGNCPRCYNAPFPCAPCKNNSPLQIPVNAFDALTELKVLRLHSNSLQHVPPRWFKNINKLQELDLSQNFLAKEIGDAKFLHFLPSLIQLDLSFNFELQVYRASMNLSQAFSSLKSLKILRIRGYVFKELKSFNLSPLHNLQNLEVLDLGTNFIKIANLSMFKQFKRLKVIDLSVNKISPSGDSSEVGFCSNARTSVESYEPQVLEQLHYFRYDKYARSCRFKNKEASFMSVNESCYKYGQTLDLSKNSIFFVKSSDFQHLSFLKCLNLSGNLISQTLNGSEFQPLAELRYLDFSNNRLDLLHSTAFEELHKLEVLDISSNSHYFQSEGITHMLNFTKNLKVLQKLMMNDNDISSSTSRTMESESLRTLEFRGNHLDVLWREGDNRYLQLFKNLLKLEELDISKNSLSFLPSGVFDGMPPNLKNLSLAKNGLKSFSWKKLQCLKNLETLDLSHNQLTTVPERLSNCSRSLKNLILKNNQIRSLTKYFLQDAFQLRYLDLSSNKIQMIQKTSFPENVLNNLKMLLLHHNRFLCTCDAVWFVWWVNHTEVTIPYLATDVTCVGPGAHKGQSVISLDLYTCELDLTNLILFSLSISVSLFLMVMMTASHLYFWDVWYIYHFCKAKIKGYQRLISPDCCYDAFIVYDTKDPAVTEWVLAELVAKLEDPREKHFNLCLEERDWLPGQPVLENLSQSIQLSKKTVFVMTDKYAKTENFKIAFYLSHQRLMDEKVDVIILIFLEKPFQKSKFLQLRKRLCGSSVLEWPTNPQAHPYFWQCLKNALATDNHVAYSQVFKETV
Method in brief: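 HEK293 cells stably transfected with hTLR7 or hTLR8 plus an NFκB-driven SEAP reporter, treated 24 h with compound over a μM range; SEAP secretion read out. EC50 as mean ± SD of three (TLR7) or four (TLR8) independent experiments.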

[1] = molecular target: T2, Toll-like receptor 7 (Homo sapiens) (UniProt Q9NYK1); test: Agonist activity at TLR7 in human PBMC assessed as IFNalpha stimulation at 10 uM
T2 sequence (whole entry): T1 sequence (Q9NYK1 whole entry)
Method in brief: (§1)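 IFNα secretion by hPBMCs across a μM dose range; MEC = lowest dose tested inducing cytokine, PC = dose giving highest level, PL = peak level at 10 μM. Data representative of one of three independent donors.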

[2] = molecular target: T3, Toll-like receptor 8 (Homo sapiens) (UniProt Q9NR97); test: Agonist activity at TLR8 in human PBMC assessed as induction of myeloid dendritic cell maturation by measuring HLA-DR level at 0.1 uM after 6 hrs by flow cytometry
T3 sequence (whole entry): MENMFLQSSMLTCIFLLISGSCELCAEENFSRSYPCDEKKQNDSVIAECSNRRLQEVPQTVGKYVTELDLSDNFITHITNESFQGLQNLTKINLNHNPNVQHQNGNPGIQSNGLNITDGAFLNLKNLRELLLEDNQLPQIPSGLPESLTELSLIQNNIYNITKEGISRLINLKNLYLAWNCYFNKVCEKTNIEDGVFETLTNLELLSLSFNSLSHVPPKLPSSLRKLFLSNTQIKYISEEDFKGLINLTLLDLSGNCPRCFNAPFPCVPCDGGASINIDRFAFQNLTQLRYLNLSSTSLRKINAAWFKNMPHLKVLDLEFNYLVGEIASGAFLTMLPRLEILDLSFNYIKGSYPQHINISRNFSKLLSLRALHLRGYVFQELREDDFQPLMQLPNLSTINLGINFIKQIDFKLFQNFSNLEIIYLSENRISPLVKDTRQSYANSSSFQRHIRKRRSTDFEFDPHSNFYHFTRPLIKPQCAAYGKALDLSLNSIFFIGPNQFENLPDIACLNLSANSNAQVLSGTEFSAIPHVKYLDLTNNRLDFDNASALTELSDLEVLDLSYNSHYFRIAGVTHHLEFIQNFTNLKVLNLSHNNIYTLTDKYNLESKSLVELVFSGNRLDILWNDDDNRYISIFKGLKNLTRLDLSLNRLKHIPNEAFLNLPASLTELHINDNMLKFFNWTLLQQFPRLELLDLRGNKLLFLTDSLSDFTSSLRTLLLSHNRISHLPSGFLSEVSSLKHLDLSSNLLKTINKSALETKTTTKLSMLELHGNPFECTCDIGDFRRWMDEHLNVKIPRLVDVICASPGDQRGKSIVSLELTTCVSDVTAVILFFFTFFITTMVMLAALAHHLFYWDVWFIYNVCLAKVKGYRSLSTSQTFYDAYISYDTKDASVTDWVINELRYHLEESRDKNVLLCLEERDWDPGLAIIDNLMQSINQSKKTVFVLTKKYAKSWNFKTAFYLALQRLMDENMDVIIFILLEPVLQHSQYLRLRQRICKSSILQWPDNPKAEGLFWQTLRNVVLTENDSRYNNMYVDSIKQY
Method in brief: (§2)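 hPBMCs stimulated 6 h at a single 0.1 μM dose; HLA-DR, MHC-I, CD80 and CD86 on mDCs and pDCs measured by flow cytometry, expressed as fold change versus unstimulated cells. Mean ± SD of three independent experiments in three different donors.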

[3] = molecular target: T2, Toll-like receptor 7 (Homo sapiens); test: Agonist activity at TLR7 in human PBMC assessed as induction of plasmacytoid dendritic cell maturation by measuring CD80 level at 0.1 uM after 6 hrs by flow cytometry; method in brief: as §2
[4] = molecular target: T2, Toll-like receptor 7 (Homo sapiens); test: Agonist activity at TLR7 in human PBMC assessed as induction of plasmacytoid dendritic cell maturation by measuring CD86 level at 0.1 uM after 6 hrs by flow cytometry; method in brief: as §2
[5] = molecular target: T3, Toll-like receptor 8 (Homo sapiens); test: Agonist activity at TLR8 in human PBMC assessed as TNFalpha level
Method in brief: (§3)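 TNFα secretion by hPBMCs across a μM dose range; MEC = lowest dose tested inducing cytokine, PC = dose giving highest level, PL = peak level at 10 μM. Data representative of one of three independent donors.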

[6] = molecular target: T2, Toll-like receptor 7 (Homo sapiens); test: Agonist activity at TLR7 in human PBMC assessed as induction of plasmacytoid dendritic cell maturation by measuring increase in MHC-1 level at 0.1 uM after 6 hrs by flow cytometry relative to control; method in brief: as §2
[7] = molecular target: TLR7 and TLR8 (Homo sapiens) (UniProt Q9NYK1+Q9NR97); test: Agonist activity at TLR7/TLR8 in human PBMC assessed as IFN alpha level; method in brief: as §1
[8] = molecular target: T3, Toll-like receptor 8 (Homo sapiens); test: Agonist activity at TLR8 in human PBMC assessed as induction of myeloid dendritic cell maturation by measuring CD86 level at 0.1 uM after 6 hrs by flow cytometry; method in brief: as §2
[9] = molecular target: T2, Toll-like receptor 7 (Homo sapiens); test: Agonist activity at TLR7 in human PBMC assessed as induction of plasmacytoid dendritic cell maturation by measuring increase in HLA-DR level at 0.1 uM after 6 hrs by flow cytometry relative to control; method in brief: as §2
[10] = molecular target: T3, Toll-like receptor 8 (Homo sapiens); test: Agonist activity at TLR8 in human PBMC assessed as TNFalpha level at 10 uM; method in brief: as §3
[11] = molecular target: T2, Toll-like receptor 7 (Homo sapiens); test: Agonist activity at TLR7 in human PBMC assessed as induction of plasmacytoid dendritic cell maturation by measuring increase in CD86 level at 0.1 uM after 6 hrs by flow cytometry relative to control; method in brief: as §2
[12] = molecular target: Toll-like receptor 3 (Homo sapiens) (UniProt O15455); test: Agonist activity at human TLR3 expressed in HEK293 cells by SEAP reporter gene assay
Chain of Toll-like receptor 3 (Homo sapiens) (O15455 whole entry): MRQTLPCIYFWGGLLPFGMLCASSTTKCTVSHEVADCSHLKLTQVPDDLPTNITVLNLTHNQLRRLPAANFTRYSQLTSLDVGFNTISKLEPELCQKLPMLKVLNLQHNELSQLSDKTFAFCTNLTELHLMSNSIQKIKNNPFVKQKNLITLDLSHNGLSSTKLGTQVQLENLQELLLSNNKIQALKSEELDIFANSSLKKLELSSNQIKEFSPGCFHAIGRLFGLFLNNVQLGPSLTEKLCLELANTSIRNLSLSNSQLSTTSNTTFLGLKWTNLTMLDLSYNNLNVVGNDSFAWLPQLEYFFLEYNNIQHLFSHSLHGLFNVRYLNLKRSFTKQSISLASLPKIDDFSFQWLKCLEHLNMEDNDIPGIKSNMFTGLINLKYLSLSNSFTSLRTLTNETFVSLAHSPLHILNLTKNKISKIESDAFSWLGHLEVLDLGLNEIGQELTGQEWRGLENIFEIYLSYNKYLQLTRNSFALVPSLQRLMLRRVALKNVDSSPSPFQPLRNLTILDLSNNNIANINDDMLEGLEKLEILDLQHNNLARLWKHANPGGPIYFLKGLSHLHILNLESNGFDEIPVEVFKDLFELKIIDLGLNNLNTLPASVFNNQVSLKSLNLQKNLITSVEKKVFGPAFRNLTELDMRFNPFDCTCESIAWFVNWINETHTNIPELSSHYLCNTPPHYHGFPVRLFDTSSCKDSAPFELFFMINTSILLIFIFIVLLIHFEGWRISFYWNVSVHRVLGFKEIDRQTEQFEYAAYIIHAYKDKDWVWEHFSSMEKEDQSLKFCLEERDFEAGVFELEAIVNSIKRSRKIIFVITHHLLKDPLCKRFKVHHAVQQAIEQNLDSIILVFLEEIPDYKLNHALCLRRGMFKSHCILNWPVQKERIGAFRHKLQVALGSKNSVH

[13] = molecular target: T4, Toll-like receptor 9 (Homo sapiens) (UniProt Q9NR96); test: Agonist activity at human TLR9 expressed in HEK293 cells by SEAP reporter gene assay
T4 sequence (whole entry): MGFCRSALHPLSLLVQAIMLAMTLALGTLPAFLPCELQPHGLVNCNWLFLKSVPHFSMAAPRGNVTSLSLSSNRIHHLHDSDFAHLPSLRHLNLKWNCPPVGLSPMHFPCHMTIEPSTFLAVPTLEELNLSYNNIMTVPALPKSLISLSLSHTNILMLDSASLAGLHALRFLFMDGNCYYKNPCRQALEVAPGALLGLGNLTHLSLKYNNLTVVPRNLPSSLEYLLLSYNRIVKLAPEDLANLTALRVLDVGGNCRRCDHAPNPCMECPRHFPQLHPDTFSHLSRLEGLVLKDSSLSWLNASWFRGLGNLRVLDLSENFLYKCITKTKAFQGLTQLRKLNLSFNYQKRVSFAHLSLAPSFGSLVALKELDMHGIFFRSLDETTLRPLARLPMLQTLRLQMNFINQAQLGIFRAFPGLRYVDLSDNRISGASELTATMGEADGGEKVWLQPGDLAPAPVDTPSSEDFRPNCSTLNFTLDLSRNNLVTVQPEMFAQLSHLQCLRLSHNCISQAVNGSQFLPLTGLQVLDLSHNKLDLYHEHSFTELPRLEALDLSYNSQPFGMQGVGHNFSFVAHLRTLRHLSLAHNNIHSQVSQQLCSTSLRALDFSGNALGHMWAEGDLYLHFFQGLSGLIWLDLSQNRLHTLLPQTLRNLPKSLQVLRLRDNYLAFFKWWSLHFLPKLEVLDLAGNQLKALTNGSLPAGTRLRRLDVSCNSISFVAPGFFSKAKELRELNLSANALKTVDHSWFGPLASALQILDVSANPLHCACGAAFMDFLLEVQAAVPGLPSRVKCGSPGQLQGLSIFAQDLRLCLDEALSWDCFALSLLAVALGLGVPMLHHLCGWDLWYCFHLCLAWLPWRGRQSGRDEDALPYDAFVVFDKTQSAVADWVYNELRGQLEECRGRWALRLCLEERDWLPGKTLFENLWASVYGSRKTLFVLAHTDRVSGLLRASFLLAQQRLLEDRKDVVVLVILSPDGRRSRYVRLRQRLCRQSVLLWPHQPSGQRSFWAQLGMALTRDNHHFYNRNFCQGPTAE

CCC[C@H](C)Oc1nc(N)c2[nH]c(=O)n(CC3CCN(CCN)CC3)c2n1
EC50 (Toll-like receptor 7): 6.71 µM
Activity [1]: 4420 pg/mL

CCCCOc1nc(N)c2[nH]c(=O)n(CC3CCN(CCO)CC3)c2n1
Activity [2]: inactive
EC50 (Toll-like receptor 7): 23.1 µM
Activity [3]: inactive
Activity [4]: inactive
MEC [5]: 10 µM
fold change (FC) [6]: 1.5 to 1.7
ECmax [7]: 0.4 µM
MEC [7]: 0.4 µM
Activity [8]: inactive
fold change (FC) [9]: 1.5 to 1.7
Activity [10]: 2740 pg/mL
Activity [1]: 4730 pg/mL
fold change (FC) [11]: 1.7 to 2.3

CCCCNc1nc(N)c2[nH]c(=O)n(CC3CCNCC3)c2n1
EC50 (Toll-like receptor 7): 40 µM
Activity [1]: 5980 pg/mL

CCC[C@@H](C)Oc1nc(N)c2[nH]c(=O)n(CC3CCNCC3)c2n1
EC50 (Toll-like receptor 7): 35.8 µM
Activity [3]: inactive
Activity [4]: inactive
fold change (FC) [6]: 1.2 to 2.4
fold change (FC) [9]: 1.2 to 2.4
Activity [12]: inactive
Activity [1]: 6210 pg/mL
Activity [13]: inactive

CCCCOc1nc(N)c2[nH]c(=O)n(CCCCCC3CCNCC3)c2n1
EC50 (Toll-like receptor 7): 0.45 µM
fold change (FC) [6]: 1.7 to 2.3
fold change (FC) [9]: 1.7 to 2.3
Activity [1]: 4680 pg/mL

CCCCOc1nc(N)c2[nH]c(=O)n(CC3CCN(CCN)CC3)c2n1
EC50 (Toll-like receptor 7): 30 µM
Activity [3]: inactive
Activity [4]: inactive
fold change (FC) [6]: 1.5 to 1.7
fold change (FC) [9]: 1.5 to 1.7
Activity [1]: 3040 pg/mL
fold change (FC) [11]: 1.7 to 2.3

COCCOc1nc(N)c2[nH]c(=O)n(Cc3ccccc3)c2n1
EC50 (Toll-like receptor 7): 1.17 µM
MEC [5]: 2 µM
ECmax [7]: 0.08 µM
MEC [7]: 0.08 µM
Activity [10]: 1660 pg/mL
Activity [1]: 1440 pg/mL

CCC[C@H](C)Oc1nc(N)c2[nH]c(=O)n(CC3CCNCC3)c2n1
EC50 (Toll-like receptor 7): 2.68 µM
fold change (FC) [6]: 1.2 to 2.4
fold change (FC) [9]: 1.2 to 2.4
Activity [12]: inactive
Activity [1]: 5470 pg/mL
Activity [13]: inactive
fold change (FC) [11]: 2

CCC[C@H](C)Oc1nc(N)c2[nH]c(=O)n(CCCCCC3CCNCC3)c2n1
EC50 (Toll-like receptor 7): 0.24 µM
fold change (FC) [6]: 1.7 to 2.3
fold change (FC) [9]: 1.7 to 2.3
Activity [1]: 2640 pg/mL

CCCCOc1nc(N)c2[nH]c(=O)n(CC3CCNCC3)c2n1
EC50 (Toll-like receptor 7): 19.8 µM
fold change (FC) [6]: 1.2 to 2.4
fold change (FC) [9]: 1.2 to 2.4
Activity [12]: inactive
Activity [1]: 5900 pg/mL
Activity [13]: inactive
fold change (FC) [11]: 1.4
